We go through seven compounds from ChEMBL document CHEMBL1132410, “5-Chloro-N-(4-methoxy-3-piperazin-1-yl- phenyl)-3-methyl-2-benzothiophenesulfon- amide (SB-271046): a potent, selective, and orally bioavailable 5-HT6 receptor antagonist” (J Med Chem, 1999).

The target of assay [1] is 5-hydroxytryptamine receptor 6 (Homo sapiens, UniProt P50406). Briefly: Binding affinity against human cloned 5-hydroxytryptamine 6 receptor in HeLa cells using [3H]LSD. The class given is cell-based. An outline of the steps:
(§1)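 Radioligand binding at human cloned receptors; cell hosts and radioligands as listed per line: 5-HT1A, 5-HT2A, 5-HT2B, 5-HT2C and 5-HT7 in HEK 293 cells; 5-HT1B, 5-HT1D, 5-HT1E, 5-HT1F, D2 and D3 in CHO cells; 5-HT6 in HeLa cells. Values are the mean of at least two determinations, each within 0.2 log unit of the mean.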

For the next assay, the species on record is Homo sapiens. As to the kind of experiment: Selectivity for 5-HT6 receptors with respect to the 5-HT1A, 5-HT1B, 5-HT1D, 5-HT1E, 5-HT1F, 5-HT2A, 5-HT2B, 5-HT2C, 5-HT4, 5-HT7, Alpha-1B, D2, D3 receptors.
Assay [2] deals with T1, 5-hydroxytryptamine receptor 1A (Homo sapiens, UniProt P08908).
T1 sequence (P08908 whole entry): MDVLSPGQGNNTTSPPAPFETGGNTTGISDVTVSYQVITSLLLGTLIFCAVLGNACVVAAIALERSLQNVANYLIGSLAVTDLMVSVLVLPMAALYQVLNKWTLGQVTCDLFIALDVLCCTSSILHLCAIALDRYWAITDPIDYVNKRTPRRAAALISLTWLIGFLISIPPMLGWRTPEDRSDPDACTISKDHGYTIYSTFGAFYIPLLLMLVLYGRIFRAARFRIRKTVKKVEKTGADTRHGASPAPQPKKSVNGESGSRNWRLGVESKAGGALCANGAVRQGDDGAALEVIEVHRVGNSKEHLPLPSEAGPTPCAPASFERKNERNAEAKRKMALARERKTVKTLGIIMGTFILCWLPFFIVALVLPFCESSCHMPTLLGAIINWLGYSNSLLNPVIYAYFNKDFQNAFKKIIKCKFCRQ
Briefly: Compound was tested for its binding affinity against 5-hydroxytryptamine 1A receptor in human cloned receptors in HEK 293 cells using [3H]8-OH-DPAT. The class given is cell-based, HEK293. The procedure, abridged: as §1

The target of assay [3] is 5-hydroxytryptamine receptor 1B (Homo sapiens, UniProt P28222). As to the kind of experiment: Compound was tested for its binding affinity against human cloned 5-hydroxytryptamine 1B receptor in CHO cells using [3H]5-HT. The class given is cell-based. An outline of the steps:
as §1

Assay [4] has as its target 5-hydroxytryptamine receptor 1D (Homo sapiens, UniProt P28221). Briefly: Compound was tested for its binding affinity against human cloned 5-hydroxytryptamine 1D receptor in CHO cells using [3H]5-HT. The class given is cell-based. The procedure, abridged: as §1
For assay [5], the target named is 5-hydroxytryptamine receptor 1E (Homo sapiens, UniProt P28566). As to the kind of experiment: Compound was tested for its binding affinity against cloned human 5-hydroxytryptamine 1E receptor in CHO cells using [3H]-5-HT. The class given is cell-based. An outline of the steps:
as §1

Assay [6] concerns the target 5-hydroxytryptamine receptor 2A (Homo sapiens, UniProt P28223). As to the kind of experiment: Compound was tested for its binding affinity against 5-hydroxytryptamine 2A receptor in human cloned receptors in HEK 293 cells using [3H]ketanserin. Type of assay: cell-based, HEK293. An outline of the steps:
as §1

Assay [7] deals with T2, 5-hydroxytryptamine receptor 1F (Homo sapiens, UniProt P30939).
T2 sequence (P30939 whole entry): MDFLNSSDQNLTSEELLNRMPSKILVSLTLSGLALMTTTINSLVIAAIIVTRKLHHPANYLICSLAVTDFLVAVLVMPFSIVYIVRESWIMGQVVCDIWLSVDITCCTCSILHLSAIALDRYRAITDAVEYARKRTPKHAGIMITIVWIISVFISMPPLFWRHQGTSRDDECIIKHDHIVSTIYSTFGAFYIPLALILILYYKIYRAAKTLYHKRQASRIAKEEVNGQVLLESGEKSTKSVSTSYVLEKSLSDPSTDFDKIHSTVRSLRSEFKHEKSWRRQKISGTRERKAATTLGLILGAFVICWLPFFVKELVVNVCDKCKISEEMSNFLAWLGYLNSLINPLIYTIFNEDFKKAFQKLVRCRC
Briefly: Compound was tested for its binding affinity against 5-hydroxytryptamine 1F receptor in human cloned receptors in CHO cells using [3H]5-HT. The class given is cell-based. The procedure, abridged:
as §1

In assay [8] the target is 5-hydroxytryptamine receptor 2B (Homo sapiens, UniProt P41595). As to the kind of experiment: Compound was tested for its binding affinity against cloned human 5-hydroxytryptamine 2B receptor in HEK 293 cells using [3H]5-HT. Type of assay: cell-based, HEK293. The procedure, abridged: as §1
Assay [9] concerns the target 5-hydroxytryptamine receptor 4 (Homo sapiens, UniProt Q13639). As to the kind of experiment: Compound was tested for its binding affinity against 5-hydroxytryptamine 4 receptor.
Assay [10] has as its target 5-hydroxytryptamine receptor 7 (Homo sapiens, UniProt P34969). As to the kind of experiment: Compound was tested for its binding affinity against human cloned 5-hydroxytryptamine 7 receptor in HEK 293 cells using [3H]5-CT. Type of assay: cell-based, HEK293. An outline of the steps:
as §1

Assay [11] addresses T3, Alpha-1B adrenergic receptor (Homo sapiens, UniProt P35368).
T3 sequence (P35368 whole entry): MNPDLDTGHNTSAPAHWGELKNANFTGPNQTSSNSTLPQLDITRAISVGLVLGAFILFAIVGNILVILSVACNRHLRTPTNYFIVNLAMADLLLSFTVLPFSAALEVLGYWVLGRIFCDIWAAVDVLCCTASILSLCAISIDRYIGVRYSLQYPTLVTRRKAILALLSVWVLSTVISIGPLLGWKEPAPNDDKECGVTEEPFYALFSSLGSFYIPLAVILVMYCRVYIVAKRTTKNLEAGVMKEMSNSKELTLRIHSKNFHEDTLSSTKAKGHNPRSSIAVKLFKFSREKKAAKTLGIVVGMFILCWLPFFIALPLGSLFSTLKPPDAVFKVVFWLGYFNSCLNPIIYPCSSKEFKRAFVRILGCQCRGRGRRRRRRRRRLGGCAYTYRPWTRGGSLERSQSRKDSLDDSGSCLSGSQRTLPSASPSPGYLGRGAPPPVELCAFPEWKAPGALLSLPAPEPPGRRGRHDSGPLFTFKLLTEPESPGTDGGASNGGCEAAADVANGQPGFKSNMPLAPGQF
As to the kind of experiment: Compound was tested for its binding affinity against Alpha-1B adrenergic receptor.

In the next assay the target is D(3) dopamine receptor (Homo sapiens, UniProt P35462). As to the kind of experiment: Compound was tested for its binding affinity against Dopamine receptor D3 in human cloned receptors in CHO cells using [125 I]iodosulpride. Type of assay: cell-based. The procedure, abridged: as §1
The next assay has as its target D(2) dopamine receptor (Homo sapiens, UniProt P14416). Briefly: Compound was tested for its binding affinity against Dopamine receptor D2 in human cloned receptors in CHO cells using [125 I]iodosulpride. The class given is cell-based. The procedure, abridged:
as §1

Assay [12] deals with T4, 5-hydroxytryptamine receptor 2C (Homo sapiens, UniProt P28335).
T4 sequence (P28335 whole entry): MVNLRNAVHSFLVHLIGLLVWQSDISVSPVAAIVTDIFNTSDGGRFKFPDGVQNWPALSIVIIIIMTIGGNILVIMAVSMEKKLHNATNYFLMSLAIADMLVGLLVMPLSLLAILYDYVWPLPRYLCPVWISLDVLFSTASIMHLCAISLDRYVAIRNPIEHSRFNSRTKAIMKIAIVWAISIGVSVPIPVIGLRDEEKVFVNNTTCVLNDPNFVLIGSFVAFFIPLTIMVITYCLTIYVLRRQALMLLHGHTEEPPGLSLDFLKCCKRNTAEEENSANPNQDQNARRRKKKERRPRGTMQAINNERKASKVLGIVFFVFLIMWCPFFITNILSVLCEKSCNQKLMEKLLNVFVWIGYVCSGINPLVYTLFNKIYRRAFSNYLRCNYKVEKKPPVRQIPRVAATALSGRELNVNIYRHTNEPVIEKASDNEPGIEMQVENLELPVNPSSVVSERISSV
As to the kind of experiment: Compound was tested for its binding affinity against human cloned 5-hydroxytryptamine 2C receptor in HEK 293 cells using [3H]mesulergine. Type of assay: cell-based, HEK293. The procedure, abridged: as §1

The target in assay [13] is T3, Alpha-1B adrenergic receptor. Briefly: Compound was tested for its binding affinity against adrenergic Alpha-1B adrenergic receptor.
The next assay deals with T5, Cytochrome P450 1A2 (Homo sapiens, UniProt P05177).
T5 sequence (P05177 whole entry): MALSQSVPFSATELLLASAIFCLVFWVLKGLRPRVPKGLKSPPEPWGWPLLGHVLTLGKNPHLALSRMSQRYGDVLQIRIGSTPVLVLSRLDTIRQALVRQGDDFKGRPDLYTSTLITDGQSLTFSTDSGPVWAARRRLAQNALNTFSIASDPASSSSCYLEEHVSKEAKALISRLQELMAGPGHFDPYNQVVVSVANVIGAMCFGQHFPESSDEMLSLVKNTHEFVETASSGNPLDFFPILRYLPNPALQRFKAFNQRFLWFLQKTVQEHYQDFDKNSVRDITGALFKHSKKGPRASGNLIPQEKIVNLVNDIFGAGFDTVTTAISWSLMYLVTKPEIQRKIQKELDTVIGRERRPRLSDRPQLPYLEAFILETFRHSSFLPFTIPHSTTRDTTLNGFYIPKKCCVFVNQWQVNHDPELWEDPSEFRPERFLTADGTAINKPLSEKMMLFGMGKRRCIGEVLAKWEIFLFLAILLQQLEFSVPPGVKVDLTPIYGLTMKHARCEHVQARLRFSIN
Briefly: Inhibition of human cytochrome P450 1A2 activity as caffeine N3 demethylation (500 uM). Type of assay: ADME. The procedure, abridged:
(§2)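 Heterologously expressed human CYP isoforms in isoform-selective assays, with substrate at its Km. CYP1A2: caffeine N3-demethylation (500 μM). CYP2C9: tolbutamide methylhydroxylation (100 μM). CYP2C19: S-mephenytoin 4-hydroxylation (100 μM). CYP2D6: bufuralol 1'-hydroxylation (10 μM). CYP3A4: total cyclosporin oxidation (1 μM). IC50 is the mean of duplicate determinations, agreeing within 10%.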

The target of the next assay is Cytochrome P450 2C19 (Homo sapiens, UniProt P33261). Briefly: Inhibition of human cytochrome P450 2C19 as S-mephenytoin-4-hydroxylation (100 uM). The class given is ADME. The procedure, abridged:
as §2

In a further assay the target is Cytochrome P450 2C9 (Homo sapiens, UniProt P11712). As to the kind of experiment: Inhibitory potential of human cytochrome P450 2C9 as Tolbutamide methylhydroxylation (100 uM). Type of assay: ADME. The procedure, abridged: as §2
The target in another assay is Cytochrome P450 2D6 (Homo sapiens, UniProt P10635). Briefly: Inhibition of human cytochrome P450 2D6 as bufuralol 1''-hydroxylation (10 uM). The class given is ADME. An outline of the steps: as §2

The structures appear in SMILES notation.

Chain of 5-hydroxytryptamine receptor 6 (P50406 whole entry): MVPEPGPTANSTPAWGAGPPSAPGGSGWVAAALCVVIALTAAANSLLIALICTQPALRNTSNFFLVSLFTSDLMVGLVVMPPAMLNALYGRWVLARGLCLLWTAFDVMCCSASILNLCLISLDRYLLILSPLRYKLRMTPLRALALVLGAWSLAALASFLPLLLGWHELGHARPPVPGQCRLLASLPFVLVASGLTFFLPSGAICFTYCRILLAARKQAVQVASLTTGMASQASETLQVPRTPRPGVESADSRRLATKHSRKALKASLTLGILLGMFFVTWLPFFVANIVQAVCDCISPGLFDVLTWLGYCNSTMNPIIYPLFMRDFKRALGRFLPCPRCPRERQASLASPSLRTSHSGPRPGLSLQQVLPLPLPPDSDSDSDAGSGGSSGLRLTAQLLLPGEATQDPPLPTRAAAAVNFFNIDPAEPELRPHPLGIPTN
Chain of 5-hydroxytryptamine receptor 1E (P28566 whole entry): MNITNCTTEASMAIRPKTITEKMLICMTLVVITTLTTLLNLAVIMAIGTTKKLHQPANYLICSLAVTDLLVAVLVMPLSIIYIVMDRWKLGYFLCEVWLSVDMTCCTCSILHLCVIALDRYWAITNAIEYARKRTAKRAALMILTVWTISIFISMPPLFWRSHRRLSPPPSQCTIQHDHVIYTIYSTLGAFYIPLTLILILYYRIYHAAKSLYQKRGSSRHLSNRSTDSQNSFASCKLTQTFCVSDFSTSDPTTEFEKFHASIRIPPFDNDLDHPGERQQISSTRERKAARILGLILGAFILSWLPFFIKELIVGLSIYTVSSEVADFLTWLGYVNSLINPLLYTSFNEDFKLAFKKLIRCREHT
Chain of 5-hydroxytryptamine receptor 2A (P28223 whole entry): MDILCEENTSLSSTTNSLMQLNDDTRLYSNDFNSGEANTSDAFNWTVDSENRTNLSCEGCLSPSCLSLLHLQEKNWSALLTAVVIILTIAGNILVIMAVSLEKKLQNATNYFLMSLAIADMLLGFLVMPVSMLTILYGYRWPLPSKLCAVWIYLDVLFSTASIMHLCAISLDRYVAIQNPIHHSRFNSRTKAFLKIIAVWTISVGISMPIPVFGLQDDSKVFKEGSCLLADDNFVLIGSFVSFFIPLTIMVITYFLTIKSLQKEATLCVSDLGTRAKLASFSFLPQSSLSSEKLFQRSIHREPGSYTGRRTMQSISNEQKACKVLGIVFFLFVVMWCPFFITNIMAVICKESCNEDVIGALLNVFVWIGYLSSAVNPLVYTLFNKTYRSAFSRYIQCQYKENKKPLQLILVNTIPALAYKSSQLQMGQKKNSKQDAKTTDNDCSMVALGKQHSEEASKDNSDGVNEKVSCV
Chain of 5-hydroxytryptamine receptor 1D (P28221 whole entry): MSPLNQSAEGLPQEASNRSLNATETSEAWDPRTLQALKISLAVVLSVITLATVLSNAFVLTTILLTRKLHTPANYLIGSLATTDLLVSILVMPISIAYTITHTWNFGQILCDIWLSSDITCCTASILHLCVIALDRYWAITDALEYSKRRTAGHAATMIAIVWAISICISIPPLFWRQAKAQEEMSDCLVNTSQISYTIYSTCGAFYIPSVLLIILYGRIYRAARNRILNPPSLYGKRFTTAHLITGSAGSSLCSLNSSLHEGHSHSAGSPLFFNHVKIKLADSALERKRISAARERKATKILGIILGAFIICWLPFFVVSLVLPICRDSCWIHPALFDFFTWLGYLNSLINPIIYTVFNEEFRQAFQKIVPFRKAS
Chain of 5-hydroxytryptamine receptor 1B (P28222 whole entry): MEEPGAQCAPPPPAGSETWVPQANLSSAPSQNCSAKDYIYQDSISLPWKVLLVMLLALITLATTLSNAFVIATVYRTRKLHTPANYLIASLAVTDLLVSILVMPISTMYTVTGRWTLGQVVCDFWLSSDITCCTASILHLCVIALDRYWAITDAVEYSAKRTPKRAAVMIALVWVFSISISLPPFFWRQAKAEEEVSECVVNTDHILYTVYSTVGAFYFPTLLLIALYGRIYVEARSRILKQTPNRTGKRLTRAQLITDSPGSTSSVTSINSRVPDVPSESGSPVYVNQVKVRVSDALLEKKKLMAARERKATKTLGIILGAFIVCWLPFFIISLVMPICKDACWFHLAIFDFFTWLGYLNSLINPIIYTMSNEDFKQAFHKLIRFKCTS
Chain of D(2) dopamine receptor (P14416 whole entry): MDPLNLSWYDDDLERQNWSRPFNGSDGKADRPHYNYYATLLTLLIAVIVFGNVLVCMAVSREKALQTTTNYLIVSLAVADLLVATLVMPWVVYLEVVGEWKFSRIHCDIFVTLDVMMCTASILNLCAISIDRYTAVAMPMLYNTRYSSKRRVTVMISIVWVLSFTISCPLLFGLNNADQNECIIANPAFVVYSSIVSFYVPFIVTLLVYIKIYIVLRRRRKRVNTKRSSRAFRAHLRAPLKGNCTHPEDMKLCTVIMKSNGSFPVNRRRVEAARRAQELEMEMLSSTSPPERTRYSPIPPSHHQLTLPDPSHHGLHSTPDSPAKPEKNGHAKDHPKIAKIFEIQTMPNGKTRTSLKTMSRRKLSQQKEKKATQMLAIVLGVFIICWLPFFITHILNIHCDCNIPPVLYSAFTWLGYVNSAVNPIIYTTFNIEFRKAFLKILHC
Chain of 5-hydroxytryptamine receptor 2B (P41595 whole entry): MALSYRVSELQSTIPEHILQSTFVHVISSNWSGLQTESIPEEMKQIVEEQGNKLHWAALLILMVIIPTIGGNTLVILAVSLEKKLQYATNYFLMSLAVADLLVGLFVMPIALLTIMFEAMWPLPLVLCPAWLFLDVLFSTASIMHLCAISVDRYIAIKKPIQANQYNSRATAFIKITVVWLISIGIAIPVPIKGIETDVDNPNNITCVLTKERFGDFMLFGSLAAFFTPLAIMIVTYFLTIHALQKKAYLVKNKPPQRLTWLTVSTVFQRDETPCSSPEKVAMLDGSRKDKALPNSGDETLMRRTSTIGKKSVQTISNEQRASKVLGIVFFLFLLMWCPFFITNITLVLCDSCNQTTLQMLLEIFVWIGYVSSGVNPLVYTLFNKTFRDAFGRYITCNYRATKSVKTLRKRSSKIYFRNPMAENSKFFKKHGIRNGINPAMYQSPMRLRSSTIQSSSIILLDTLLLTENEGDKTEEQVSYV
Chain of 5-hydroxytryptamine receptor 4 (Q13639 whole entry): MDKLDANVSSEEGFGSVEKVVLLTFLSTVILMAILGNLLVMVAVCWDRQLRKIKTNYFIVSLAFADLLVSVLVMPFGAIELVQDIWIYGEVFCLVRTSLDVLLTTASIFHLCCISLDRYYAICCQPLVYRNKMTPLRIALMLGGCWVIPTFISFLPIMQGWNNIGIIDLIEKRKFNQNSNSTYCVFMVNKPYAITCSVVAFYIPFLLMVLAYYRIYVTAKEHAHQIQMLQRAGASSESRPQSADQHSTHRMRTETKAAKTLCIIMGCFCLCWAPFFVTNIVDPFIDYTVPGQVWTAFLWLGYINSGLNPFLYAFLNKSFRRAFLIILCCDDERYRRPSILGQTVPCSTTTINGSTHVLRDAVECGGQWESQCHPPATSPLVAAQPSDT
Chain of Cytochrome P450 2D6 (P10635 whole entry): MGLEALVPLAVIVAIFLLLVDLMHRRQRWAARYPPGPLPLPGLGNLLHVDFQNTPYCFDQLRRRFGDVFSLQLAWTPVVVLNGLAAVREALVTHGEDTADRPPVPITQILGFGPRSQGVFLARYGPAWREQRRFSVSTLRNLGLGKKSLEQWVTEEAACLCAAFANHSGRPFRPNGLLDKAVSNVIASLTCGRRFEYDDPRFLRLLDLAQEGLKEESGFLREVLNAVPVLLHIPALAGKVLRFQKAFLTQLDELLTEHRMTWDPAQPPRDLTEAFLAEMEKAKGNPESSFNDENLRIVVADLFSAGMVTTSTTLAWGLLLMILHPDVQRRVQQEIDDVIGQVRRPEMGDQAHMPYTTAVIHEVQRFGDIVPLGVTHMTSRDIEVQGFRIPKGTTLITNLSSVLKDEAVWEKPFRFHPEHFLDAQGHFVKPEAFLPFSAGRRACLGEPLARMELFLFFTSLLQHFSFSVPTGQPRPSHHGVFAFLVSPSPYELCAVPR
Chain of D(3) dopamine receptor (P35462 whole entry): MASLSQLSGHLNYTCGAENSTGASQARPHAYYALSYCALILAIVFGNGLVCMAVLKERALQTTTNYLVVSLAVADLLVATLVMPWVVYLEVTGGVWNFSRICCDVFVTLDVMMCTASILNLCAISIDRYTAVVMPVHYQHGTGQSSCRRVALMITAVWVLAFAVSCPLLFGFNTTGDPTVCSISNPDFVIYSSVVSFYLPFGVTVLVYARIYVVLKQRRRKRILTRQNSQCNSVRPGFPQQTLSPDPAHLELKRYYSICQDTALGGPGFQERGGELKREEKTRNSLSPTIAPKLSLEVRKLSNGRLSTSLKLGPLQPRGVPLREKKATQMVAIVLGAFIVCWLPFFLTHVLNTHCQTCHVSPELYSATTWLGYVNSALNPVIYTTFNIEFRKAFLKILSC
Chain of Cytochrome P450 2C19 (P33261 whole entry): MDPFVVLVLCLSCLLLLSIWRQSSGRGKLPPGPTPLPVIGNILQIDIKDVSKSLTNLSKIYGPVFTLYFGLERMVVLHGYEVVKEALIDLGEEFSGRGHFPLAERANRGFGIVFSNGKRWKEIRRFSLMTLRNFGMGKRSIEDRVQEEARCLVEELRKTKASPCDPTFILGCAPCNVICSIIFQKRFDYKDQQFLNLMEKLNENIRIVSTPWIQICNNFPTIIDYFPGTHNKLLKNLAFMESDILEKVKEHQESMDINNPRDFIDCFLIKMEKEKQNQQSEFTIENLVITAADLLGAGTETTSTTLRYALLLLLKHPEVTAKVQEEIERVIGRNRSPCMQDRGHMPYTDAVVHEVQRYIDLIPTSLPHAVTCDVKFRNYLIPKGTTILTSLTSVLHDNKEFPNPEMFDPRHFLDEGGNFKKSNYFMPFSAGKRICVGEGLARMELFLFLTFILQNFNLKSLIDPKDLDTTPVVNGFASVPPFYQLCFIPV

What is called Ki is a dissociation constant, usually derived from enzyme kinetics or from competition with a known ligand. Higher therefore signals weaker binding. In the case of `COc1ccc(NS(=O)(=O)c2c(F)c(Br)cc(F)c2Br)cc1N1CCN(C)CC1`, the affinity in assay [1] corresponds to a Ki of 3.16 nM. For the same compound, the Selectivity in the assay filed under Homo sapiens was over 300.

Take `COc1ccc(NS(=O)(=O)c2cc(Cl)cc(Cl)c2)cc1N1CCN(C)CC1`: affinity in assay [1] was put at a Ki of 2 nM. Also, the Selectivity in the assay filed under Homo sapiens was over 100.

In assay [1], `COc1ccc(NS(=O)(=O)c2c(C)sc3ccc(Cl)cc23)cc1N1CCN(C)CC1` showed a Ki of 1.26 nM. In the assay listed under Homo sapiens, this compound gave a Selectivity of over 300.

Compound `COc1ccc(NS(=O)(=O)c2ccc([N+](=O)[O-])cc2)cc1N1CCN(C)CC1` gave a Ki in assay [1] of 79.4 nM. This counts as double-digit nanomolar.

Compound `CNc1cc(NS(=O)(=O)c2ccc(N)cc2)cc(NC)n1` showed a Ki in assay [1] of 12.6 nM.

Take `COc1ccc(NS(=O)(=O)c2sc3ccc(Cl)cc3c2C)cc1N1CCN(C)CC1`: the Ki was 501 nM in assay [2]; 794 nM in assay [3]; 200 nM in [4]; 2510 nM in assay [5]; 1000 nM in [6]; 251 nM in [7]. In addition, the Ki in assay [8] was 1000 nM; in assay [9], 3160 nM; in assay [10], 3160 nM; in assay [11], 2000 nM; on D(3) dopamine receptor, 200 nM; on D(2) dopamine receptor, 794 nM. For the same compound, in [12], the affinity corresponds to a Ki of 501 nM.

By IC50 is commonly meant the concentration at which inhibition is half-maximal. For the compound `COc1ccc(NS(=O)(=O)c2sc3ccc(Cl)cc3c2C)cc1N1CCNCC1`, the Ki in assay [3] is 794 nM; in assay [4], 251 nM; in assay [5] it was over 10000 nM; in assay [6], over 2510 nM; in assay [7], over 1000 nM; in [8] it was over 3980 nM. The Ki in assay [13] is 2000 nM; on D(2) dopamine receptor, 2510 nM; in [12], 2000 nM. Further, the IC50 is 66000 nM at Cytochrome P450 1A2, 26000 nM against Cytochrome P450 2C19, over 100000 nM against Cytochrome P450 2C9 and 32000 nM against Cytochrome P450 2D6.
